TRPC6 act: activators of mouse TRPC6 channel. Q61143. HEK293-TRPC6 membrane potential dye fluorescence; active compounds read high. B-score at 10 µM. actives 0.13% (n = 310,000). AID 2550;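 active = B-score of the integrated fluorescence ratio above library mean plus 3 SD, and starting fluorescence ratio within library mean plus 5 SD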;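 also: higher score means more depolarization so channel activation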
Target sequence (Q61143 whole entry, looked up): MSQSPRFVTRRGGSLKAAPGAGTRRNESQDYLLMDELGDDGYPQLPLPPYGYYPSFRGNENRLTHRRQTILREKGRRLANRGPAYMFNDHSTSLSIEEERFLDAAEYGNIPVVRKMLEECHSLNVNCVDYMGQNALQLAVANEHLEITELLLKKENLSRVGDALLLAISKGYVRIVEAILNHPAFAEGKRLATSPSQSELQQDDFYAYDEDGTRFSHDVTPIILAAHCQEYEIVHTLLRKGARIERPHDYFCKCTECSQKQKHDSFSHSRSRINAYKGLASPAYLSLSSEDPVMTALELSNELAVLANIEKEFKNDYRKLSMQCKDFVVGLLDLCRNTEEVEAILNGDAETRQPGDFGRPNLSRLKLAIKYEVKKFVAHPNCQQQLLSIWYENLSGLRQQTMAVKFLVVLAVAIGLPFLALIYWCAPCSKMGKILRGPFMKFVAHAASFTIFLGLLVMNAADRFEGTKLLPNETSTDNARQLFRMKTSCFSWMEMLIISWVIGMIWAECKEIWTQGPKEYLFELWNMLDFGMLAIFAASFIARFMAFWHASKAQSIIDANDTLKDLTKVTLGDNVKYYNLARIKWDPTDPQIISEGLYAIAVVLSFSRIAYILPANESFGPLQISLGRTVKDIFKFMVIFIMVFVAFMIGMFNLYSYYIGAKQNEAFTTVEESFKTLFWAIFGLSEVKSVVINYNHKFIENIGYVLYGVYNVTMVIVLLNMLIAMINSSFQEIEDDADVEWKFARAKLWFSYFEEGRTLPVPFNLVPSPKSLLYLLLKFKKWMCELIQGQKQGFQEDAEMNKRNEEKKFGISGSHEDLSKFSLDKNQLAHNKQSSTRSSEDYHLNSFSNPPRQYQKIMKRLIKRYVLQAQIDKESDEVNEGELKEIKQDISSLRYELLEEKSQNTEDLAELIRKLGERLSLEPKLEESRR
TRPC4 act: TRPC4 (mouse) channel activation. Q9QUQ5. HEK293 TRPC4beta/mu-opioid, Fluo4 calcium fluorescence; active compounds read high. B-score at 10 µM. actives 0.49% (n = 310,000). AID 2237;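 active = B-score above 5 SD of library B-scores, and initial fluorescence ratio not above library mean plus 5 SD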;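 also: positive B-score marks a calcium rise read as TRPC4 activation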
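system = HEK293 cells stably co-expressing mouse TRPC4beta and mu-opioid receptor | schedule = Fluo4 dye loading 45 min at room temperature, 110 s recording | measure = B-scored integrated calcium fluorescence ratio | signal = Fluo4 calcium-sensitive dye fluorescence, kinetic, 1 Hz baseline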
TRPC6 inh: inhibitors of mouse TRPC6 channel. Q61143. HEK293-TRPC6, membrane potential dye, ACh-evoked depolarization; active compounds read low. B-score at 10 µM. actives 1.1% (n = 310,000). AID 2553;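 active = B-score under library mean minus 3 SD, initial fluorescence not abnormally high, positive integrated signal ratio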;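 also: B-score derived from integrated fluorescence ratio over the kinetic read; more negative B-score means stronger inhibition of depolarization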
TRPC4 potent: allosteric potentiators of mouse TRPC4 channel. actives 0.42% (n = 310,000). B-score at 10 µM. HEK293 TRPC4beta/mu-opioid, DAMGO EC20, Fluo-4 Ca2+ flux; active compounds read high. Q9QUQ5;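 active = B-score of calcium response area above 5 SD of library B-scores, with initial fluorescence ratio within 5 SD of library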;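 also: B-score of integrated fluorescence ratio over time as area under calcium response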
TRPC4 inh: inhibitors of mouse TRPC4 channel | HEK293 TRPC4beta/mu-opioid, DAMGO-evoked Fluo4 calcium flux; active compounds read low | B-score at 10 µM | actives 0.39% (n = 300,000);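 active = B-score over 3 SD under the library average, no early fluorescence shift, positive overall ratio signal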
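Assay system: TRPC4beta/mu-opioid receptor HEK293 cell line; compound dosing: single concentration per test compound; detection: Fluo4 Ca2+ flux fluorescence; evaluation: per-well B score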
Active calls of the source: *; i = inactive. In the library only some 2.3% were active in any assay of this set; here they are far more common.

SMILES	TRPC6 act	TRPC4 act	TRPC6 inh	TRPC4 potent	TRPC4 inh
Cc1ccc2nc(C)c(Cl)c(=O)n2c1	i	i	i	i	i
COc1cccc(NC(=O)c2cc([N+](=O)[O-])ccc2N2CCN(C)CC2)c1	i	i	i	i	i
Clc1c(-c2nnc3n2CCCCC3)sc2ccccc12	i	i	i	i	i
CCOC(=O)c1cnc2c(CC)cccc2c1NCCCN1CCOCC1	i	i	i	i	i
CCOC(=O)C1=C(C)N(C)C(=O)NC1c1cc2c(cc1[N+](=O)[O-])OCO2 (stereo not given)	i	i	i	i	i
CC1(C)CC(=O)C=C(NC2CCCC(O)C2)C1 (stereo not given)	i	i	i	i	i
COC(=O)c1cn(-c2ccccc2)nc1-c1ccc(OC)cc1	i	i	i	i	i
CCOc1ccc(C)cc1S(=O)(=O)n1cnc2ccccc21	i	i	i	i	i
O=C(c1ccoc1)N1CCCC(N2CCN(c3cccc(Cl)c3)CC2)C1 (stereo not given)	i	i	i	i	i
CCCC1Cc2[nH]c(=O)c(C#N)cc2CO1 (stereo not given)	i	i	i	i	i
c1ccc(-c2ncc(CN3CCN(c4ccccn4)CC3)[nH]2)cc1	i	i	i	i	-6*
CCCCN(CC(=O)NC1CCCC1)C(=O)C(=O)Nc1ccc2c(c1)OCCO2	i	i	i	i	i
COC(=O)[C@H]1[C@H](c2ccccc2)[C@H](C(=O)OC)O[C@H]1c1ccccc1	i	i	i	i	i
CC(=O)Nc1ccc(CN2CCCC(C(=O)c3cccc(C(F)(F)F)c3)C2)cc1 (stereo not given)	i	88*	i	i	i
CCN(CC)CCOC(=O)C1(c2ccccc2)CCOCC1	i	60*	i	i	i
O=C(/C=C/c1ccc(F)cc1)NNC(=O)CCN1CCN(Cc2ccccc2)CC1	i	50*	i	i	i
COc1ccc(C2CC(c3ccc(OC)cc3OC(C)=O)=NN2C(=O)c2ccccc2)cc1 (stereo not given)	i	i	i	11*	i
O=C(CSc1nnc(CNC(=O)C23CC4CC(CC(C4)C2)C3)n1-c1ccccc1)Nc1ccccc1	i	i	i	i	i
O=c1c(Cc2ccc(F)cc2)c(O)ccn1CCc1cnc[nH]1	i	108*	i	i	i
COC(=O)[C@@]12CCCCN1[C@H](c1ccc(-c3ccc(OC)cc3)cc1)[C@@H]1C(=O)N(C)C(=O)[C@@H]12	i	i	i	13*	i
Cc1ccsc1C(=O)Nc1nc2ccccc2[nH]1	i	i	i	i	i
O=C(c1ccccc1)N1CCCCC(S(=O)(=O)c2ccc3ccccc3c2)C1=O (stereo not given)	i	i	i	i	i
CCOc1cc(CNCCCN2CCOCC2)cc(Br)c1OCc1ccccc1Cl	i	i	i	i	-7*
CCOC(=O)c1cnc2ccc(Br)cc2c1NCCCN1CCOCC1	i	i	i	i	i
COC(=O)c1ccccc1NC(=O)c1cnn2cccnc12	i	i	i	54*	i
SMILES	TRPC6 act	TRPC4 act	TRPC6 inh	TRPC4 potent	TRPC4 inh
C=CCn1c(NC(C)c2cc(Cl)ccc2O)nc2ccccc21 (stereo not given)	i	i	i	i	-6*
CCOc1cc(CN2CCN(c3ccc(C(C)=O)cc3)CC2)ccc1OC	i	i	i	11*	i
Cc1sc2ncnc(SCC(=O)N(C)C3CCS(=O)(=O)C3)c2c1C (stereo not given)	i	i	i	34*	i
COc1ccc(CC(=O)N2CCc3cc(OC)c(OC)cc3C2C)c(OC)c1 (stereo not given)	i	i	i	i	i
COc1ccc(C)cc1NC(=O)CCNC(=O)Cn1ccc2ccccc2c1=O	i	i	i	i	i
CC(C)(C)c1ccc(N2C(=N)SCC2=O)cc1	i	i	i	33*	i
CCCc1c(O)nc(SCC(=O)N2CCCCC2)[nH]c1=O	i	i	i	i	i
Clc1ccc(CN2C3=NCCCN3c3ccccc32)cc1Cl	i	i	i	i	-6*
O=C1CCC(C(=O)OCC(=O)N2N=C3/C(=C/c4ccccc4)CCCC3C2c2ccccc2)N1 (stereo not given)	i	i	i	i	i
CCOC(=O)c1c(NC(=O)c2cc3n(n2)C(C(F)(F)F)CC(c2cccs2)N3)sc(C)c1C (stereo not given)	i	i	i	i	i
CCOc1ccc(CCNC(=O)C(CCC(N)=O)NC(=O)OCc2ccccc2)cc1OCC (stereo not given)	i	i	i	i	i
CC(C)(C)c1ccc(/C=N/NC(=S)NCc2ccccc2)cc1	i	i	i	i	i
N#CC1=C(N)C(C#N)(C#N)C(c2ccc[nH]2)C2CCCC=C12 (stereo not given)	i	i	i	i	i
COc1ccc(S(=O)(=O)N2CCSC2C)cc1C (stereo not given)	i	i	i	i	i
CCCN(C(=O)C1CCN(S(=O)(=O)c2ccc(OC)c(OC)c2)CC1)C1CCS(=O)(=O)C1 (stereo not given)	i	i	i	i	i
CC(C)c1cc(C(=O)N2CCCC(C(=O)c3ccc4ccccc4c3)C2)on1 (stereo not given)	i	i	i	i	i
CC(=O)Nc1cccc(NC(=O)c2ccc(C(=O)Nc3cccc(NC(C)=O)c3)nc2)c1	i	73*	i	i	i
Cc1cccc(OCC(=O)N(C)CCc2ccccn2)c1	i	54*	i	i	i
CC(=O)N1N=C(c2c(-c3ccccc3)c3cc(C)ccc3[nH]c2=O)CC1c1ccco1 (stereo not given)	i	i	i	24*	i
CCCCN(C(=O)c1cccc2c(=O)c(C)c(-c3ccccc3)oc12)c1ccccc1	i	i	i	32*	i
CCCCNC(=O)CCC(=O)N1CCN(C(c2ccccc2)c2ccccc2)CC1	i	i	i	i	i
COCCn1c(SCc2ccc(OC)c(F)c2)nc2ccccc2c1=O	i	i	i	i	-7*
CN(CCc1ccccn1)c1ccc([N+](=O)[O-])cn1	i	189*	i	i	i
CC(C)(C)NCC(O)CON=C1c2ccccc2-c2ccccc21 (stereo not given)	i	i	i	10*	i
N#CCCn1cc(C(=O)Nc2ccccn2)c(-c2ccccc2)n1	i	i	i	i	i
Cc1cccc(OCC(O)Cn2c(=N)n(CCN3CCCCC3)c3ccccc32)c1 (stereo not given)	i	i	i	i	i

Compound activity from PubChem.
